Measurements taken from ChEMBL document CHEMBL3861996, “Arylsulfonamide derivatives of (aryloxy)ethyl pyrrolidines and piperidines as α1-adrenergic receptor antagonist with uro-selective activity” (Bioorg Med Chem, 2016).

Legend:
Rattus norvegicus [1] = species: Rattus norvegicus; test: Selectivity ratio of Ki for alpha2 adrenergic receptor in rat brain cerebral cortex membranes to Ki for alpha1 adrenergic receptor in rat brain cerebral cortex membranes; assay type: cell membranes
Procedure, shortened: (§1)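 Rat cerebral cortex homogenized in ice-cold 50 mM Tris–HCl (pH 7.6), spun at 20,000 g for 20 min (0–4 °C), resuspended and spun again. Membranes incubated with 0.2 nM [3H]-prazosin (α1) or 2 nM [3H]-clonidine (α2) and seven to eight compound concentrations (10^-11 to 10^-4 M). Non-specific binding defined with 10 µM phentolamine (prazosin) or 10 µM clonidine (clonidine). Ended by GF/C filtration, counted by liquid scintillation. Run in duplicate; Ki from two independent experiments.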

[2] = molecular target: T1, Adrenergic receptor alpha-1 (Rattus norvegicus, UniProt P15823+P23944+P43140); test: Displacement of [3H]-Prazosin from alpha1 adrenergic receptor in rat brain cerebral cortex membranes by liquid scintillation counting analysis; assay type: cell membranes, Membrane; procedure, shortened: as §1
T1 sequence (P15823 whole entry): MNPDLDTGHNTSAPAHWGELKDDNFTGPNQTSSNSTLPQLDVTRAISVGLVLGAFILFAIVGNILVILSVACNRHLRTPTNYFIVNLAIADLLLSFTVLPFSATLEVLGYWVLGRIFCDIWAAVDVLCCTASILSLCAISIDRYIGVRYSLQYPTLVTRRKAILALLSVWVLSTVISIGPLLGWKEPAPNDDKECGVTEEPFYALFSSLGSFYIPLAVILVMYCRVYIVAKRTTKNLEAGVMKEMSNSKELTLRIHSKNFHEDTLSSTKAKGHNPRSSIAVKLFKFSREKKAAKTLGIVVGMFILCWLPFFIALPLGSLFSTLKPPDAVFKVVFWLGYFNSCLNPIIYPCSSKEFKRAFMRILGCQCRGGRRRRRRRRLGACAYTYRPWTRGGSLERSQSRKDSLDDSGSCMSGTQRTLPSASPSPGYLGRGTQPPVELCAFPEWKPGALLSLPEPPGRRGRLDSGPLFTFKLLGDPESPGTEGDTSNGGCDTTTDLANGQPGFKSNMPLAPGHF
T1 sequence (P23944 whole entry): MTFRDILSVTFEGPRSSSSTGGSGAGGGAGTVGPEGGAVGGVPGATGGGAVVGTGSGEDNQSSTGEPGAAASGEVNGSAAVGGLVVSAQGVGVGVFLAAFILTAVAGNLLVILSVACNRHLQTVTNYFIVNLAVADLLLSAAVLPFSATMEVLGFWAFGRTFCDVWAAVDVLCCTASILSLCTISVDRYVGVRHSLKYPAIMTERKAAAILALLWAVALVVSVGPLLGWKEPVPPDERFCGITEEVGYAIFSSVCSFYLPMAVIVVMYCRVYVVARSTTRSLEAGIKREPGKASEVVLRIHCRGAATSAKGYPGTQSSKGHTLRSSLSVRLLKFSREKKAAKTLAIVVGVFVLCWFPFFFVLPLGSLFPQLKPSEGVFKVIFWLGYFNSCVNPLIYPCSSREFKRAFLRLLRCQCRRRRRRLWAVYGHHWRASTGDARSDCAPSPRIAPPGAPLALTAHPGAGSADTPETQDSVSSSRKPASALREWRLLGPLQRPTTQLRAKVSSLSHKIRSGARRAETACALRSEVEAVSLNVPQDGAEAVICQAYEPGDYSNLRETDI
T1 sequence (P43140 whole entry): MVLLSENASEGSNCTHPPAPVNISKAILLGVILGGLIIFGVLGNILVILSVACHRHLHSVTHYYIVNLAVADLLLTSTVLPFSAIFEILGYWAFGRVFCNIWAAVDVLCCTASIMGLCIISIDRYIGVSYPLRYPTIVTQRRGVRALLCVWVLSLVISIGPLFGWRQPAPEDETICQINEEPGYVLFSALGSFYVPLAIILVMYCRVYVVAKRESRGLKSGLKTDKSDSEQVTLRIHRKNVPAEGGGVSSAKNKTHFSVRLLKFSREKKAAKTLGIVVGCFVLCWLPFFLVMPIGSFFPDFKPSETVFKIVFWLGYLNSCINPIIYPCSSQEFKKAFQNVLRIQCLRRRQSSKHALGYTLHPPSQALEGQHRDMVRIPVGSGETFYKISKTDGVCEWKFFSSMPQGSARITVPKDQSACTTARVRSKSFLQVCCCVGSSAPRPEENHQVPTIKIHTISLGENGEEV

[3] = molecular target: T2, Adrenergic receptor alpha-2 (Rattus norvegicus, UniProt P22086+P19328+P22909); test: Displacement of [3H]-Clonidine from alpha2 adrenergic receptor in rat brain cerebral cortex membranes by liquid scintillation counting analysis; assay type: cell membranes, Membrane; procedure, shortened: as §1
T2 sequence (P22086 whole entry): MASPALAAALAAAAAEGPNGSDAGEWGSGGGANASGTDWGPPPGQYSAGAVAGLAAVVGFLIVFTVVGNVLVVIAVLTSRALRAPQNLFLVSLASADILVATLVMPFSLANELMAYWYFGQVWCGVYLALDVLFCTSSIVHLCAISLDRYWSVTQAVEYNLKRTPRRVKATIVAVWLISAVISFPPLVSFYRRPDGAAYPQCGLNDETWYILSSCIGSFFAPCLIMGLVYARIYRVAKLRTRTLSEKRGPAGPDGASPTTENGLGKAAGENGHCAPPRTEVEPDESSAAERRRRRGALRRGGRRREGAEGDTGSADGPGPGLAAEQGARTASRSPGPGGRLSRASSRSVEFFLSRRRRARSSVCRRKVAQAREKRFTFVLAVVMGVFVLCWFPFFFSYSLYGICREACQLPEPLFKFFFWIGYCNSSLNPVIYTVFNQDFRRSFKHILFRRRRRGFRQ
T2 sequence (P19328 whole entry): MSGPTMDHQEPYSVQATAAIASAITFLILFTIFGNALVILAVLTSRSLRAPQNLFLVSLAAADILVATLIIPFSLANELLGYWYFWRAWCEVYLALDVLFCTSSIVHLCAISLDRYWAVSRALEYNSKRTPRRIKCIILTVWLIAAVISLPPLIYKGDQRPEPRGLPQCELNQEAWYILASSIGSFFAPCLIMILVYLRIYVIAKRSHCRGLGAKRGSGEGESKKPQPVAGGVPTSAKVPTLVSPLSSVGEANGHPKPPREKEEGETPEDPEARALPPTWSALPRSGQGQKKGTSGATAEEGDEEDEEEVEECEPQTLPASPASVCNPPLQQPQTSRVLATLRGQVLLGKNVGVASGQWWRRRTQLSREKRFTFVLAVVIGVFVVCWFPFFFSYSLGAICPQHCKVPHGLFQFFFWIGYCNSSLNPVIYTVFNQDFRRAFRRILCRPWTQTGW
T2 sequence (P22909 whole entry): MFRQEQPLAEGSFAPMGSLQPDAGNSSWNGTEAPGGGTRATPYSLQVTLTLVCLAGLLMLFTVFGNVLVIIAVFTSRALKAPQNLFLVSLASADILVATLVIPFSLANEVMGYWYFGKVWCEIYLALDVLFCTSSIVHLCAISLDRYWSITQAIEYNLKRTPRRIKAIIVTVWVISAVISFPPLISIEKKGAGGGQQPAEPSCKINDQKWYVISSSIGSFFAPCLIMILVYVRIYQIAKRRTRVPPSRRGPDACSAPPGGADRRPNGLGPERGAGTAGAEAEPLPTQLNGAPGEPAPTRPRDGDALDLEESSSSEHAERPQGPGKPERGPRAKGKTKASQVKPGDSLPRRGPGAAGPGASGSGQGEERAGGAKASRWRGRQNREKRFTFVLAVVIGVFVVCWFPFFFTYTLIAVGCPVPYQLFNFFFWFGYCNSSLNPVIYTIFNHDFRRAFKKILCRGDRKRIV

Rattus norvegicus [4] = test: Hypotensive activity in normotensive anesthetized Wistar rat assessed as decrease in systolic blood pressure at 2 mg/kg, iv administered as single dose measured 60 mins post dose relative to control; assay type: functional; conditions: 1 h
Procedure, shortened: (§2)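 Male Wistar rats (200–250 g), groups of six, anaesthetized with thiopental 70 mg/kg ip. Left carotid artery cannulated with heparinized saline-filled tubing for pressure recording. Compounds dissolved in water and given once iv. Blood pressure taken at 0 min (control) and over 60 min afterward. Data as mean ± SEM, analysed by one-way ANOVA with Dunnett's test against 0 min.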

[5] = molecular target: T3, Alpha-1B adrenergic receptor (Homo sapiens, UniProt P35368); test: Intrinsic activity at human alpha1B adrenergic receptor expressed in CHOK1 cells co-expressing aequorin assessed as inhibition of agonist induced calcium mobilization preincubated for 15 mins followed by agonist addition measured for 20 secs in presence of coelenterazine H by luminescence assay; assay type: cell-based, CHO-K1
T3 sequence (P35368 whole entry): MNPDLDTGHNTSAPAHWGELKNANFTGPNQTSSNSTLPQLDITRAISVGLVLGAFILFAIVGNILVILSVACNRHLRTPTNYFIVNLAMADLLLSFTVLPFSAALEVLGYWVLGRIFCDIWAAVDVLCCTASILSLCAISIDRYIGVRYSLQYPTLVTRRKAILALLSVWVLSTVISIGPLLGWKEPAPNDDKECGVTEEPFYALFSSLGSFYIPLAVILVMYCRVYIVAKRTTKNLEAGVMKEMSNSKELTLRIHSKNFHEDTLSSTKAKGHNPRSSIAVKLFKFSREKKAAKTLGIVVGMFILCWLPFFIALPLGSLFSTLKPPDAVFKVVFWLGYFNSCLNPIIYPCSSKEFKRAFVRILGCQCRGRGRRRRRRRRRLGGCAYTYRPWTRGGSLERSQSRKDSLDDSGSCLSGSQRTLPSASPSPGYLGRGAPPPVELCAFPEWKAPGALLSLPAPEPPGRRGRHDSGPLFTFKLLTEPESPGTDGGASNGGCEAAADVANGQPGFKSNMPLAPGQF
Procedure, shortened: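 Frozen ready-to-use cells stably expressing α1B receptor and aequorin, resuspended in assay buffer with 5 µM coelenterazine h and rotated overnight at rt in the dark. Diluted to 5000 cells/20 µL. Agonist mode: cells injected onto ligands, light recorded 20 s. Antagonist mode: 15 min with compound at room temperature, then agonist at 3× EC80 final, light recorded 20 s. Mean EC50 from three experiments.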

Rattus norvegicus [6] = test: Hypotensive activity in normotensive anesthetized Wistar rat assessed as decrease in diastolic blood pressure at 2 mg/kg, iv administered as single dose measured 60 mins post dose relative to control; assay type: functional; conditions: 1 h; procedure, shortened: as §2

Structure (SMILES) | Ratio Ki (Rattus norvegicus [1]) | Ki [2] | Ki [3] | inhibition in vivo at 2 mg/kg (Rattus norvegicus [4]) | EC50 [5] | inhibition in vivo at 2 mg/kg (Rattus norvegicus [6])
COc1ccccc1OCCN1CCC(NS(=O)(=O)c2cccc3cccnc23)CC1 | 1 | 93 nM | 131 nM | – | – | –
COc1ccccc1OCCN1CC[C@@H](NS(=O)(=O)c2cc(Cl)ccc2F)C1 | 8 | 289 nM | 2354 nM | – | – | –
CC(C)Oc1ccccc1OCCN1CCC(CNS(=O)(=O)c2ccc(F)cc2)CC1 | 5 | 77 nM | 416 nM | – | – | –
CC(C)Oc1ccccc1OCCN1CCC(CNS(=O)(=O)c2cc(Cl)ccc2F)CC1 | 7 | 133 nM | 870 nM | – | – | –
CC(C)Oc1ccccc1OCCN1CCC(CNS(=O)(=O)c2cncc3ccccc23)CC1 | 9 | 67 nM | 578 nM | – | – | –
COc1ccccc1OCCN1CC[C@H](NS(=O)(=O)c2cccc(Cl)c2F)C1 | > 29 | 348 nM | > 10000 nM | – | – | –
COc1ccccc1OCCN1CCC(NS(=O)(=O)c2cc(Cl)ccc2F)CC1 | 4 | 34 nM | 129 nM | – | – | –
COc1ccccc1OCCN1CC[C@H](NS(=O)(=O)c2cc(Cl)ccc2F)C1 | – | 214 nM | > 10000 nM | – | – | –
COc1ccccc1OCCN1CC[C@@H](NS(=O)(=O)c2cccc(Cl)c2F)C1 | 8 | 241 nM | 1944 nM | – | – | –
CC(C)Oc1ccccc1OCCN1CCC(NS(=O)(=O)c2cccc3cccnc23)CC1 | 3 | 73 nM | 194 nM | – | – | –
CC(C)Oc1ccccc1OCCN1CC[C@@H](NS(=O)(=O)c2cc(Cl)ccc2F)C1 | 4 | 106 nM | 398 nM | – | – | –
CCOc1ccccc1OCCN[C@H](C)Cc1ccc(OC)c(S(N)(=O)=O)c1 [TAMSULOSIN] | – | – | – | 11 to 17% | 0.13 nM | 11 to 18%
CC(C)Oc1ccccc1OCCN1CC[C@H](NS(=O)(=O)c2cc(Cl)ccc2F)C1 | > 41 | 242 nM | > 10000 nM | – | – | –
CC(C)Oc1ccccc1OCCN1CCC(NS(=O)(=O)c2cc(Cl)ccc2F)CC1 | 3 | 118 nM | 293 nM | – | – | –
CC(C)Oc1ccccc1OCCN1CCC(NS(=O)(=O)c2cccc(Cl)c2F)CC1 | 1 | 131 nM | 188 nM | – | – | –
CC(C)Oc1ccccc1OCCN1CC[C@H](NS(=O)(=O)c2cccc(Cl)c2F)C1 | > 109 | 92 nM | > 10000 nM | – | – | –
CC(C)Oc1ccccc1OCCN1CC[C@@H](NS(=O)(=O)c2cccc(Cl)c2F)C1 | 2 | 176 nM | 378 nM | – | – | –
